NPY1 pot ag – human NPY-Y1 potentiation or agonism, primary screen. P25929. NPY-Y1 expressing cells, potentiator/agonist activation. activation, % at 3.6 µM. hit rate 0.37% among 220,000. AID 1304; in the data active = activation above about 33%, passing the limit was not always enough;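 note: cells stimulated with NPY at EC10 then isoproterenol at EC100; 0% = low agonist plus stimulus and 100% = saturating agonist plus stimulus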
NPY-Y1 antag – antagonists of human neuropeptide Y receptor Y1. HEK293-CNG Y1 cells, membrane potential fluorescence; NPY at EC95, then isoproterenol. P25929. inhibition, % at 3.6 µM. hit rate 1% among 200,000;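 active = inhibition above the campaign mean inhibition of all tested compounds plus 3 SD, cut at about 20% in these data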;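 note: 0% = DMSO wells given NPY plus isoproterenol and 100% = isoproterenol alone without NPY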
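Assay system: HEK293 cells with Y1 receptor plus CNG channel | Probe or stimulus: NPY (25 nM), isoproterenol (1 µM), Ro 20-1724 (25 µM) | Timing: Compound incubation 1 h at room temperature, readout 45 min post-stimulation | Measured by: Membrane-potential fluorescent dye readout | Benchmarks: High control isoproterenol alone, low control NPY with isoproterenol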
EP2 mod – modulates human prostaglandin E2 receptor EP2 signaling. P43116. EP2-expressing cells, cAMP HTRF FRET, PGE2 co-stimulation. induction, % at 25 µM. hit rate 0.83% among 260,000;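 active = compounds whose cAMP rise, as percent of the full-agonist control response, exceeds 60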;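 note: rat C6 glioma line stably carrying human EP2 under a CMV promoter; the protocol text gives 20 µM as final concentration; 100% = response of wells given 1 µM PGE2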
Target sequence (P43116 whole entry, looked up): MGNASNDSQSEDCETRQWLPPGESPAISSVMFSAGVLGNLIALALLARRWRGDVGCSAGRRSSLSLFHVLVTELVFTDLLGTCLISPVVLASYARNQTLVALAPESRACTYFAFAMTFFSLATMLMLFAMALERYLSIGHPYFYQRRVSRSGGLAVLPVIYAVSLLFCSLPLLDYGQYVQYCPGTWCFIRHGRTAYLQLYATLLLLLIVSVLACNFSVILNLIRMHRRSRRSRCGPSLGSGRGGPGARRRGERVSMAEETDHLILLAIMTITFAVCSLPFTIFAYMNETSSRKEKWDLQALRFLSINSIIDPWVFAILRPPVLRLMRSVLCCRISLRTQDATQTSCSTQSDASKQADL
NPY-Y2 PAM-ag – potentiators or agonists of human neuropeptide Y receptor Y2; hit rate 0.45% among 220,000; activation, % at 3.6 µM; cells expressing NPY-Y2, potentiator/agonist read-out; P49146; in the data active = activation above about 27%;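 note: cells stimulated with NPY near EC25 plus isoproterenol at EC100; 0% = vehicle plus submaximal agonist and 100% = vehicle plus saturating agonist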
Target sequence (P49146 whole entry, looked up): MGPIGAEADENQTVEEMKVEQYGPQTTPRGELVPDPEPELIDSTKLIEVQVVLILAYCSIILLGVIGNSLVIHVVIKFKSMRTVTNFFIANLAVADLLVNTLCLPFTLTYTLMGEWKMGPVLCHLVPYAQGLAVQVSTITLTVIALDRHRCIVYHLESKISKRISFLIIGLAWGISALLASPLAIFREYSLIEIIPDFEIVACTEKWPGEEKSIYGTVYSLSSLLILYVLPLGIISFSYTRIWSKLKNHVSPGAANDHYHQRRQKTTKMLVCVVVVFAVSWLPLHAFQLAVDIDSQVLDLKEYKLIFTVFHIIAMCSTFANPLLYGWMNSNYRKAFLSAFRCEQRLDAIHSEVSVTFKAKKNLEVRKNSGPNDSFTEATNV
PGE2 EP2 inh – blocks the human prostaglandin E2 receptor EP2; P43116; C6 glioma cells expressing human EP2, cAMP TR-FRET; cells stimulated with saturating PGE2; inhibition, % at 25 µM; hit rate 0.52% among 260,000; AID 1422;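 active = percent inhibition above 40 after rounding to a whole number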;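 note: rat C6 glioma host cells with rolipram phosphodiesterase inhibitor present; the protocol text gives 20 µM as final concentration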
NPY-Y2 antag – blocks the human neuropeptide Y Y2 receptor | P49146 | NPY-Y2 expressing cells, antagonist mode | inhibition, % at 2.7 µM | hit rate 0.99% among 140,000 | AID 793; in the data active = inhibition above about 17%;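 note: 0% = vehicle with agonist challenge and 100% = reference antagonist with challenge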
NPY1 antag ctr – counter-screen for NPY-Y2 antagonists: human NPY-Y1 antagonism. shares compounds with NPY-Y2 antag. cell-based NPY-Y1 antagonism counterscreen. inhibition, % at 3.6 µM. hit rate 19% among 710. AID 1256; in the data active = inhibition above about 20%;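 note: cells challenged with NPY then isoproterenol with cAMP sensed through a CNG channel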
NPY-Y2 ant conf – human NPY-Y2 antagonism, confirmation; inhibition, % at 2.8 µM; HEK293 NPY-Y2 CNG channel, membrane potential fluorescence; shares compounds with NPY-Y2 antag; hit rate 32% among 710;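 active = mean inhibition of triplicate wells above the hit cutoff set in the primary screen, cut at about 17% in these data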;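 note: 0% = DMSO with NPY challenge and 100% = BIIE0246 high control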
The depositor's hits bear a star; x = no result given; + = active, no number. An excerpt weighted towards active compounds, which were near 2.8% of everything screened.

SMILES	NPY1 pot ag	NPY-Y1 antag	EP2 mod	NPY-Y2 PAM-ag	PGE2 EP2 inh	NPY-Y2 antag	NPY1 antag ctr	NPY-Y2 ant conf
Cc1cc(C)nc(SCc2nnc(SCC(=O)N3CCOCC3)n2Cc2ccco2)n1	x	x	48.6	x	6.2	x	x	x
CCCOc1ccc(-c2nc3ccc(OC(C)=O)cc3c(=O)o2)cc1	x	x	-14.7	x	10.6	x	x	x
COc1ccc(C2/C(=C(/O)c3ccccc3)C(=O)C(=O)N2CC#N)cc1OC (centres undefined)	x	x	18.6	x	7.0	x	x	x
Cn1ccnc1C1(O)CC2CCC(C1)N2C(=O)c1cccc(Cl)c1 (centres undefined)	x	x	-4.7	x	x	x	x	x
COC(=O)c1ccc(C2C(Oc3ccccc3)C(=O)N2CCc2ccc(F)cc2)cc1 (centres undefined)	21.2	19.2	24.8	-20.0	7.3	24.1*	29.6*	13.6
Cc1cc(-c2cc(N)c(=O)n(CC(=O)N3CCCC(C)C3)n2)c(C)o1 (centres undefined)	x	x	-57.9	x	6.0	x	x	x
O=C(CSc1nnc(-c2ccc(Cl)cc2)n1Cc1ccco1)Nc1ccc2c(c1)OCCO2	-16.1	6.6	19.1	-4.8	10.5	3.6	x	x
COc1cccc(-c2nnc(SCc3ccc(C#N)cc3)n2Cc2ccco2)c1	-7.5	12.9	13.9	-3.5	18.1	6.0	x	x
CO/N=C(/CS(=O)Cc1ccc(Cl)cc1)c1ccc(Cl)cc1 (centres undefined)	5.3	13.8	9.8	-16.1	10.5	18.1*	9.9	3.1
Nc1nc(-c2ccccc2)c(-c2ccccc2)o1	-2.7	x	-28.7	12.2	7.0	x	x	x
Brc1ccc(CSc2nnc(-c3ccccn3)n2Cc2ccco2)cc1	-23.2	19.4	34.1	-5.8	11.1	24.3*	19.7	26.5*
COc1ccc(/C(C)=N/NC(=O)c2ccccc2OCc2ccccc2)c(OC)c1	-32.2	14.8	-20.7	-40.0	6.4	x	x	x
OC(CCN1CCCCC1)(c1ccccc1)C1CCCCC1 (centres undefined)	-34.1	13.2	2.6	1.3	9.6	20.3*	5.7	11.6
COc1cccc(-c2cc(C(=O)Nc3ccc([N+](=O)[O-])cn3)c3ccccc3n2)c1	-24.6	3.1	41.8	-4.6	4.5	26.0*	36.9*	52.2*
CCOc1ccc(C(c2nnnn2C2CCCCC2)N2CCN(C3CCCC3)CC2)cc1 (centres undefined)	x	x	-41.1	x	5.7	x	x	x
CCc1cc2ccc(C)c(C)c2nc1SCC(=O)NCc1ccc2c(c1)OCO2	x	x	42.0	x	2.5	x	x	x
COc1ccc(-c2cc(C(=O)Nc3ccc(Cl)cc3Cl)c3ccccc3n2)cc1OC	-28.9	6.2	20.4	-15.9	3.4	123.9*	132.7*	+
CC(C)(C)n1nnnc1C(c1cccnc1)N(Cc1ccccc1)Cc1ccco1 (centres undefined)	-0.9	18.3	30.2	-4.0	23.2	17.5*	5.9	2.5
Cc1cc2ccccc2n2c(=O)n(CC(C)NC(=O)CN3CCCC3=O)nc12 (centres undefined)	x	x	-13.1	x	7.0	x	x	x
CCC(C)(C)n1nnnc1C(c1ccc(C)cc1)N(Cc1ccco1)Cc1cccs1 (centres undefined)	-22.5	17.8	8.2	1.1	8.1	22.5*	10.3	9.8
CCC(CCC(C)[C@H]1CCC2C3CC=C4C[C@@H](O)CC[C@]4(C)C3CC[C@@]21C)C(C)C (some centres undefined)	x	x	5.4	x	14.5	x	x	x
CCOc1ccc2[nH]c(=O)c(C(c3nnnn3Cc3ccco3)N3CCCC(C)C3)cc2c1 (centres undefined)	-14.9	12.0	12.8	8.1	18.5	17.7*	4.8	3.9
CC[n+]1c(/C=C/N(C)c2ccccc2)oc2ccc(Cl)cc21	-8.1	5.2	6.0	-4.1	5.1	3.7	x	x
CCCCNC(=O)CN1C(=O)C(CC)Oc2ccc(Cl)cc21 (centres undefined)	-28.3	17.1	-25.9	-22.9	5.7	22.5*	7.0	6.9
COc1ccc(-c2cc(C(=O)Nc3c(Cl)cc(Cl)cc3Cl)c3ccccc3n2)cc1OC	-20.4	9.8	5.0	-25.1	7.8	78.5*	152.4*	195.4*
SMILES	NPY1 pot ag	NPY-Y1 antag	EP2 mod	NPY-Y2 PAM-ag	PGE2 EP2 inh	NPY-Y2 antag	NPY1 antag ctr	NPY-Y2 ant conf
Clc1cccc(CSc2nnc(-c3ccccn3)n2Cc2ccco2)c1	22.1	-0.5	41.5	-13.0	3.8	20.4*	11.7	7.5
O=C(COc1ccc(Cl)cc1Cl)N/N=C/CCc1ccccc1	11.4	1.4	-15.7	-26.1	12.3	20.6*	2.8	7.7
C/C(=C\C(=O)c1ccc(Br)cc1)NCc1ccc(C)cc1	3.4	11.2	-16.8	-4.0	15.4	20.8*	8.3	10.1
CCCC1c2cccn2CCN1C(=O)c1cc(=O)c2cc(C)c(C)cc2o1 (centres undefined)	x	x	9.8	x	7.3	x	x	x
COc1cccc(N(C(=O)C2CSC(=O)C2)C(C(=O)NC(C)(C)C)c2ccccn2)c1 (centres undefined)	x	x	-6.2	x	24.9	x	x	x
O=C(Cn1ncc2cccn2c1=O)OC1CCCCC1	x	x	-33.3	x	-0.3	x	x	x
c1ccc(CSc2nnc(-c3cccs3)n2Cc2ccco2)cc1	6.4	14.9	17.5	8.2	1.7	18.8*	10.9	9.8
CCC1CCc2c(sc(N)c2C(N)=O)C1 (centres undefined)	2.5	3.1	-11.8	0.8	4.5	2.4	x	x
CC(C)C(OC(=O)CN1C(=O)COc2ccccc21)C(=O)NC1CCCC1 (centres undefined)	-4.5	16.9	22.5	-1.2	8.2	18.2*	9.8	6.6
C/C(=C\C(=O)c1ccc(Br)cc1)NCc1ccccc1	-11.3	5.4	22.2	-5.4	9.3	8.9	x	x
COc1ccc(C(c2nnnn2C(C)(C)C)N2CCN(c3ccc(F)cc3)CC2)cc1OC (centres undefined)	x	x	-7.2	x	12.6	x	x	x
O=C1NC2(CCN(C(=O)c3cccs3)CC2)Oc2ccccc21	x	x	-32.6	x	7.0	x	x	x
O=C1c2ccccc2CC1Sc1ncnc2c1sc1nc3ccccc3cc12 (centres undefined)	x	x	-11.4	x	7.7	x	x	x
COc1ccc2c(c1)cc(C)c1nn(CC(=O)N3CCC(C(N)=O)CC3)c(=O)n12	x	x	-46.5	x	7.7	x	x	x
CCn1c(SCc2ccccc2Cl)nc2nc3c(cc2c1=O)CCCC3	-52.1	3.3	24.4	-2.2	7.7	18.4*	8.8	13.9
O=C(NC1CCCCC1)C(c1ccccc1)N(Cc1ccc2c(c1)OCO2)C(=O)c1cnsn1 (centres undefined)	-43.0	12.4	26.3	-10.9	5.7	25.5*	15.7	12.4
Cc1ccccc1NC(=O)Cn1nnc2c(cnn2-c2ccc(F)cc2)c1=O	-22.6	0.8	14.7	-7.3	10.0	24.3*	9.8	8.4
O=C(CSc1nnc(SCc2ccccc2)s1)N/N=C/c1c(Cl)cccc1Cl	-19.6	1.6	54.9	-11.5	16.7	25.9*	13.4	15.7

Source: PubChem (several laboratories)
